Assay results from PMC8809394 (Chemical Science, 2022).
Substitutions are numbered along the chain they refer to. Several values for one entry are separate records, joined by “and”; a condition that tells them apart may be missing. Equal values may be shown once.

Tests used:
Luminescence lifetime = assay type: physicochemical; details: MQ H2O; λexc 450 nm, λem 620 nm; covalent ArMs 50 μM
[1] = molecular target: T1, POPNeg (prolyl oligopeptidase variant) (Pyrococcus furiosus, UniProt Q51714, G99D/K255A/R198A/R338A/R55A/W142D/Y326D); test: Luminescence lifetime titration, cofactor binding to POPNeg; details: non-covalent binding to POPNeg
T1 sequence (Q51714 1-616 R55A/G99D/W142D/R198A/K255A/Y326D/R338A): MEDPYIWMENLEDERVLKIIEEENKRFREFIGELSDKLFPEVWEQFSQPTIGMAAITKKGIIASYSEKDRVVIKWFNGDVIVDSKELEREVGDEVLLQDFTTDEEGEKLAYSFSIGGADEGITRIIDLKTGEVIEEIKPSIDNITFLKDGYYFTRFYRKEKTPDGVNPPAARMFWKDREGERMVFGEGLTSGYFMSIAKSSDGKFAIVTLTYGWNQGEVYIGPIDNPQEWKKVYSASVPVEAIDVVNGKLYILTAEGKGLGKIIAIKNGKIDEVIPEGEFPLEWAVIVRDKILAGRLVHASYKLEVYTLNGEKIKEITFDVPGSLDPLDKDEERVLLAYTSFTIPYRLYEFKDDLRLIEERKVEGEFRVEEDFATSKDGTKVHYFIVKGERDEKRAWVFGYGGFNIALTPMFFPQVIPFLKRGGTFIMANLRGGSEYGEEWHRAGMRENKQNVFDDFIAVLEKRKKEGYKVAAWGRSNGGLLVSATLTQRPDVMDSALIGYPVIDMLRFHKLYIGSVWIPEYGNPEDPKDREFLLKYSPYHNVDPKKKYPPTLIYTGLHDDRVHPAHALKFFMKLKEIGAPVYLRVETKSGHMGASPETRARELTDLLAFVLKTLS
Method in brief: (§1)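 Non-covalent binding is measured by luminescence lifetime titration of the Ru(Bpy)3 2+-type cofactor against Pyrococcus furiosus prolyl oligopeptidase scaffold variants. Kd comes from the titration. Δ lifetime is the lifetime difference between free and bound cofactor. Each plotted point is a single measurement. Error bars are standard deviations from single-exponential tail fitting of the decay data.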

BSA = BSA (Bos taurus, UniProt P02769); test: Luminescence lifetime titration with BSA; assay type: binding; details: 3a 5 μM, BSA in MQ H2O
BSA, sequence (P02769 25-607): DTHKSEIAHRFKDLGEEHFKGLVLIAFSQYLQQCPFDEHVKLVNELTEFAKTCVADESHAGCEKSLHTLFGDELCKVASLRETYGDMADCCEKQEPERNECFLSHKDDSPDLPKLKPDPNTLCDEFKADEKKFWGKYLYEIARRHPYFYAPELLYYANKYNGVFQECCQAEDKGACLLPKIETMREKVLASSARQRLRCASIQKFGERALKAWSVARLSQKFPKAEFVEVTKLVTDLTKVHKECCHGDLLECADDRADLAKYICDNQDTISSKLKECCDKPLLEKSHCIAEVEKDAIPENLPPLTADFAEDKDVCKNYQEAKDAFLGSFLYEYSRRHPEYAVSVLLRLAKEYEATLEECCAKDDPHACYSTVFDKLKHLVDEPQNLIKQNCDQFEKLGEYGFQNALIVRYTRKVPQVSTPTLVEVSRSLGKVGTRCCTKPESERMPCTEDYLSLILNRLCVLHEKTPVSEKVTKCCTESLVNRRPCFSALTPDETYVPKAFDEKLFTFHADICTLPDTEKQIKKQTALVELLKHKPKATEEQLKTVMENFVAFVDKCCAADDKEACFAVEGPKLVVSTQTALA

[2] = molecular target: T2, POPWT (prolyl oligopeptidase) (Pyrococcus furiosus, UniProt Q51714); test: Luminescence lifetime titration, cofactor binding to POPWT; details: for Kd: POPWT 0-300 μM, cofactor 5 μM, MQ H2O (+/- 0.5% ACN); for Δ lifetime (free vs. bound cofactor): non-covalent binding to POPWT
T2 sequence (Q51714 1-616): T1 sequence (Q51714 1-616 R55A/G99D/W142D/R198A/K255A/Y326D/R338A) with A55R, D99G, D142W, A198R, A255K, D326Y, A338R
Method in brief: as §1

[3] = deoxygenated acetonitrile ref 5,8; cited from earlier work
[4] = molecular target: T3, POPNeut (prolyl oligopeptidase variant) (Pyrococcus furiosus, UniProt Q51714, G99A/K255A/R198A/R338A/R55A/W142A/Y326A); test: Luminescence lifetime titration, cofactor binding to POPNeut
T3 sequence (Q51714 1-616 R55A/G99A/W142A/R198A/K255A/Y326A/R338A): T1 sequence (Q51714 1-616 R55A/G99D/W142D/R198A/K255A/Y326D/R338A) with D99A, D142A, D326A
Method in brief: as §1

| SMILES | Lifetime (luminescence) (Luminescence lifetime) | Δ lifetime (free vs. bound cofactor) [1] | binding to BSA (BSA) | binding to BSA (BSA; listed as Ru(Bpy)3^2+) | Kd [2] | Δ lifetime (free vs. bound cofactor) [2] | luminescence lifetime [3] | Kd ([4]; POPNeut 0-300 μM, cofactor 5 μM, MQ H2O) | Δ lifetime (free vs. bound cofactor) ([4]; non-covalent binding to POPNeut) |
| --- | --- | --- | --- | --- | --- | --- | --- | --- | --- |
| [Cl-].[Cl-].[Ru+2].c1ccc(-c2ccccn2)nc1.c1ccc(-c2ccccn2)nc1.c1ccc(-c2ccccn2)nc1 [3a, Ru(Bpy)3^2+] | 573 ns | 183 ns | minimal non-specific binding affinity | negligible binding | 28 µM and 28.3 µM | 96 ns | 930 ns | 1.7 µM and 1.65 µM | 166 ns |
| [Ru+2].c1ccc(-c2ccccn2)nc1.c1ccc(-c2ccccn2)nc1.c1ccc(-c2ccccn2)nc1 [3b] | – | – | – | – | 30 µM and 30.1 µM | 110 ns | – | – | – |
| O=C([O-])c1ccnc(-c2cc(C(=O)[O-])ccn2)c1.[Ru+2].c1ccc(-c2ccccn2)nc1.c1ccc(-c2ccccn2)nc1 [3d] | – | 125 ns | – | – | 30 µM and 29.5 µM | 35 ns | – | – | – |
